Calls of active or inactive are those of the source. No cut-off for these calls is given here.
Tested on: Saccharomyces cerevisiae
Test: Inhibition of yeast chitin synthase at 100 ug/mL by high throughput assay
Method in brief: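 Cell-extract enzymatic assay of chitin synthesis. Cells were pelleted at 1500 × g for 10 min at 4 °C, then broken by grinding with glass beads under liquid nitrogen. Activity was scored as percent inhibition, also converted to D = log[a/(100−a)] − log Mw.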

Row | inhibition | Structure (SMILES)
1 | Active | CCCCC(CCCC)N(NC(=O)c1ccc(CC)cc1)C(=O)c1cc(F)c(OC)c(F)c1F
2 | Active | CCCCC(CCCC)N(NC(=O)c1ccc(Cl)cc1)C(=O)c1ccccc1OC
3 | Active | CCCCC(CCCC)N(NC(=O)c1ccccc1Cl)C(=O)c1ccc(F)cc1
4 | 79% | CCCCC(CCCC)N(NC(=O)c1ccc(CC)cc1)C(=O)c1ccccc1OC
5 | Active | CCCCC(CCCC)N(NC(=O)c1ccc(CC)cc1)C(=O)CCl
6 | 81% | CCCCC(CCCC)N(NC(=O)c1ccccc1Cl)C(=O)c1ccccc1OC
7 | Active | CCCCC(CCCC)N(NC(=O)c1ccc(CC)cc1)C(=O)c1cc(C)cc(C)c1
8 | Active | CCCCC(CCCC)N(NC(=O)c1ccc(CC)cc1)C(=O)c1ccccc1Cl
9 | Active | CCCCC(CCCC)N(NC(=O)c1ccc(CC)cc1)C(=O)c1ccc2c(c1)OCO2
10 | Active | CCCCC(CCCC)N(NC(=O)c1cc(C)cc(C)c1)C(=O)c1ccc(CC)cc1

Continued, compound first:

Row | Structure (SMILES) | inhibition
11 | CCCCC(CCCC)N(NC(=O)c1ccccc1Cl)C(=O)c1cccc(F)c1 | Active
12 | CCCCC(CCCC)N(NC(=O)c1ccccc1Cl)C(=O)c1ccccc1 | Active
13 | CCCCC(CCCC)N(NC(=O)c1cccc(OC)c1)C(=O)c1ccccc1 | Active
14 | CCCCC(CCCC)N(NC(=O)c1ccc(Cl)cc1Cl)C(=O)c1cc(C)cc(C)c1 | Active
15 | CCCCC(CCCC)N(NC(=O)c1cc(OC)c(OC)c(OC)c1)C(=O)c1ccccc1Cl | Active
16 | CCCCC(CCCC)N(NC(=O)c1ccc(Cl)cc1)C(=O)c1cc(C)cc(C)c1 | Active
17 | CCCCC(CCCC)N(NC(=O)c1cc(OC)c(OC)c(OC)c1)C(=O)c1cc(C)cc(C)c1 | Active
18 | CCCCC(CCCC)N(NC(=O)c1cc(OC)c(OC)c(OC)c1)C(=O)c1cc(F)c(OC)c(F)c1F | Active
19 | CCCCC(CCCC)N(NC(=O)c1ccccc1Cl)C(=O)c1cc(C)cc(C)c1 | Active
